FXIIa inh: blocks human coagulation factor XIIa protease activity | AID 800 | P00748 | inhibition, % at 5 µM | 0.3% of 220,000 active | purified FXIIa, Boc-QGR-AMC fluorogenic substrate, 2 h; in the data active means inhibition above about 40%
FXIa inh 1536: blocks human coagulation factor XIa protease activity; purified FXIa, Boc-Glu-Ala-Arg-AMC fluorogenic substrate; inhibition, % at 5 µM; 0.14% of 220,000 active; P03951;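 active means inhibition of at least 40%; inactive means inhibition below 40%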;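 further: fluorescence of freed AMC excited at 355 nm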
EP2 mod: modulators of human EP2 prostaglandin E2 receptor; AID 940; EP2-expressing cells, cAMP HTRF FRET, PGE2 co-stimulation; P43116; induction, % at 25 µM; 0.83% of 260,000 active;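 active means compounds whose cAMP rise, as percent of the full-agonist control response, exceeds 60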;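 further: rat C6 glioma line stably carrying human EP2 under a CMV promoter; the protocol text gives 20 µM as final concentration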
Target sequence (P43116 whole entry, looked up): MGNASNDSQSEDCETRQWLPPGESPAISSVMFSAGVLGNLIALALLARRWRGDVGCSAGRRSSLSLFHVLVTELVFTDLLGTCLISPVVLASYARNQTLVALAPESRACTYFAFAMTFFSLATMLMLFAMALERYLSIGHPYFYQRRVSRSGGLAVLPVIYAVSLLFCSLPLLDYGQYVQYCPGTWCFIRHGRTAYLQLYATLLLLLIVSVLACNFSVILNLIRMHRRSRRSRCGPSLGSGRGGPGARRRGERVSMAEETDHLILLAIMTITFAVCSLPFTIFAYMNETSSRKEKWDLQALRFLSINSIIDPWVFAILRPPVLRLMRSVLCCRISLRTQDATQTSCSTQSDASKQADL
Thrombin inh: inhibitors of human thrombin; P00734; alpha-thrombin, Boc-VPR-AMC fluorogenic substrate cleavage; inhibition, % at 5 µM; 0.26% of 220,000 active;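 active means inhibition at or above 40%; inactive means inhibition below 40%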
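signal = AMC fluorescence, 355/460 nm | material = human alpha-thrombin enzyme | control set = enzyme without compound as high, wells lacking enzyme as low | times = reaction at room temperature | read-out basis = percent inhibition scaled between no-compound controls and no-enzyme blanks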
KLK5 inh: inhibitors of human kallikrein 5; Q9Y337; recombinant hK5, fluorogenic AMC substrate cleavage; inhibition, % at 5 µM; 0.59% of 210,000 active;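 active means inhibition of 40% or more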
PGE2 EP2 inh: EP2 receptor (human) inhibition | AID 1422 | inhibition, % at 25 µM | C6 glioma cells expressing human EP2, cAMP TR-FRET; cells stimulated with saturating PGE2 | 0.52% of 260,000 active | P43116;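 active means percent inhibition above 40 after rounding to a whole number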;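 further: rat C6 glioma host cells with rolipram phosphodiesterase inhibitor present; the protocol text gives 20 µM as final concentration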
Hits are given with their value; – = inactive; · = no result given; ! = not active in a repeat. Sampled rows, rich in hits. Any-hit rate of the full collection: about 2.1%.

SMILES	FXIIa inh	FXIa inh 1536	EP2 mod	Thrombin inh	KLK5 inh	PGE2 EP2 inh
Cc1nn(Cc2ccc(C(=O)NN)cc2)c(C)c1Cl	–	–	–	–	–	–
CC(=O)Oc1ccc2ccc(=O)oc2c1	–	–	–	–	–	–
OC1(c2ccc(F)cc2)CCN(Cc2ccccc2)C1 (stereo not given)	–	–	61	–	–	·
CC1=C(C(=O)N2CCCCC2)C(c2cccs2)C2=C(CCCC2=O)N1 (stereo not given)	–	–	·	–	138.1	–
CCC(C)(C(=O)NC1CCCCC1)N(C(=O)c1ccccn1)c1ccccc1 (stereo not given)	–	–	–	–	–	–
O=C(Nc1ncnc2sc3c(c12)CCCCC3)c1ccc(F)cc1	47	–	–	–	–	–
Cc1nc(C)n(C(C)CNC(=O)c2[nH]c3c(Cl)cccc3c2C)n1 (stereo not given)	·	·	–	·	·	–
CCCC(c1nnnn1C(C)(C)C)N(Cc1ccco1)Cc1cc2cc(C)ccc2[nH]c1=O (stereo not given)	·	·	66	·	·	–
COc1ccc(NCc2nnc(SCC(=O)Nc3cccc(-c4ccccc4)c3)n2C)cc1	·	·	–	·	·	–
C(CCc1nnc2c(n1)CCCC2)Cc1nnc2c(n1)CCCC2	·	·	–	·	·	45.2
COc1cc(NC(=O)c2ccnc(N)c2)cc(C(=O)Nc2cccc(C(F)(F)F)c2)c1	–	–	–	–	–	–
O=C(/C=C/c1ccco1)Nc1cc(Cl)c(O)c(Cl)c1	·	·	–	·	·	–
O=C(c1cnn(C(=O)c2ccc(O)cc2)c1)c1ccccc1O	–	–	–	–	42	–
CC1CCc2c(sc(NC(=O)COC(=O)C3CCCO3)c2C#N)C1 (stereo not given)	–	–	–	45	–	–
CCOC(=O)N1CCN(c2c(NCCc3ccccc3)c(=O)c2=O)CC1	–	–	–	–	–	–
CN(CC1CCCO1)S(=O)(=O)c1ccc(C(=O)Nc2ccc3c(c2)OCO3)cc1 (stereo not given)	–	–	–	–	61	–
Cc1cc2n(n1)C(c1ccccc1)Nc1ccccc1-2 (stereo not given)	–	–	64.5!	–	–	–
COc1ccc(-c2nnc(SCC(=O)O)n2-c2ccc(Br)cc2)cc1	·	·	–	·	·	–
COc1ccc(N(CC(=O)Nc2ccc3c(c2)OCCO3)S(=O)(=O)c2c(C)nn(C)c2C)cc1	45.7	–	–	–	–	·
O=C1c2ccc(O)c(O)c2C(=O)c2c(O)ccc(O)c21	·	·	–	·	·	–
CCc1cccc(CC)c1N(COC)C(=O)Cn1c(CO)nc2ccccc21	43	–	–	–	–	–
COc1ccc(-c2cc(C(=O)c3c(N)n(C)c(=O)n(C)c3=O)c3ccccc3n2)cc1OC	42	–	–	–	–	–
CCCc1nc(-c2ccc(-c3ccc(C)cc3)nc2OCC)no1	·	·	69	·	·	–
CCOc1ccc(NC(=S)Nc2ccc3nsnc3c2)cc1	–	–	–	–	–	43.9
COc1ccc(C(=O)N(CC(=O)NC(C)(C)C)c2cnc3ccccc3c2)cc1OC	·	·	–	·	·	–
SMILES	FXIIa inh	FXIa inh 1536	EP2 mod	Thrombin inh	KLK5 inh	PGE2 EP2 inh
COc1cc2cc(CN(CCO)S(=O)(=O)c3ccc(C(C)(C)C)cc3)c(=O)[nH]c2cc1OC	·	·	–	·	·	–
O=c1c(Cl)c(Nc2cccc(Cl)c2)cnn1-c1nc2ccccc2s1	–	–	–	–	–	–
Fc1ccc2[nH]c3c(N4CCN(c5ccccc5)CC4)ncnc3c2c1	–	–	–	–	–	87.6
CC1Cc2ccccc2N1C(=O)CSc1ncnc2c1cnn2-c1ccccc1 (stereo not given)	·	·	–	·	·	–
O=C(CCSc1nc(-c2ccco2)cc(C(F)(F)F)n1)NC1CCCCCC1	·	·	–	·	·	–
O[C@@H](c1cc([C@@]23C[C@H]4CC[C@@H]2C[C@H](C4)C3)nc2c(Cl)cc(Cl)cc12)[C@@H]1CCCCN1	·	·	–	·	·	77
O=C(O)COCC(=O)Nc1cc(C(F)(F)F)cc(C(F)(F)F)c1	–	–	–	–	–	–
O=C(CN1C(=O)c2ccccc2C1=O)[C@@H](O)CN1C(=O)c2ccccc2C1=O	·	·	–	·	·	46
Cc1cccc2c1N(CCOc1ccc(C(C)(C)C)cc1)C(=O)C2=O	–	–	–	–	–	–
COc1ccc(C(=O)CSc2nc3ncccc3[nH]2)cc1OC	102.4	–	–	–	–	–
CN(C)c1ccc(NC(=O)CN2CCC(O)(c3ccccn3)CC2)cc1	·	·	–	·	·	·
O=C(CCCC(=O)NC1CCCCC1)Nc1nccs1	·	·	–	·	·	–
CC(C(=O)Oc1ccc2c(c1)OCO2)N1C(=O)c2ccccc2C1=O (stereo not given)	57	–	–	–	–	–
O=C(CSc1nc2[nH]ncc2c(=O)[nH]1)N1CCCC1	–	–	–	–	–	–

Screens (PubChem BioAssay)
